Laboratory results published in ChEMBL document CHEMBL1134229 (Bioorg Med Chem Lett, 2001).

How the values were obtained:
[1] = molecular target: T1, Somatostatin receptor type 4 (Homo sapiens, UniProt P31391); test: Inhibitory constant on human somatostatin receptor 4
Method in brief: (§1)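 Competition binding against [¹²⁵I-Tyr¹¹]SRIF-14 on membranes from CHO-K1 cells stably expressing each human SRIF receptor subtype. Method adapted from Shimon et al. Ki is reported.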

[2] = molecular target: T2, Somatostatin receptor type 2 (Homo sapiens, UniProt P30874); test: (§2) Inhibitory constant on human Somatostatin receptor type 2; type: single protein; method in brief: as §1
[3] = molecular target: T3, Somatostatin receptor type 5 (Homo sapiens, UniProt P35346); test: Inhibitory constant on human somatostatin receptor 5; method in brief: as §1
[4] = molecular target: T4, Somatostatin receptor type 3 (Homo sapiens, UniProt P32745); test: Inhibitory constant on human somatostatin receptor type 3; method in brief: as §1
[5] = molecular target: Somatostatin receptor type 1 (Homo sapiens, UniProt P30872); test: Inhibitory constant on human Somatostatin receptor type 1; method in brief: as §1
[6] = molecular target: T1, Somatostatin receptor type 4; test: Inhibitory constant on human Somatostatin receptor type 4; method in brief: as §1
[7] = molecular target: T2, Somatostatin receptor type 2; test: as §2; method in brief: as §1
[8] = molecular target: T4, Somatostatin receptor type 3; test: Inhibitory constant on human Somatostatin receptor type 3; method in brief: as §1
[9] = molecular target: T3, Somatostatin receptor type 5; test: Inhibitory constant on human Somatostatin receptor type 5; method in brief: as §1
[10] = molecular target: T3, Somatostatin receptor type 5; test: Agonist activity on human somatostatin receptor 5; type: functional
Method in brief: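 Confluent CHO-K1 cells expressing human sst₅ were washed in RPMI 1640 with 0.2% BSA at 37 °C, then preincubated 5 min with isobutylmethylxanthine. Cells were then incubated 20 min at 37 °C with forskolin plus increasing agonist concentrations.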

T3 sequence (P35346 whole entry): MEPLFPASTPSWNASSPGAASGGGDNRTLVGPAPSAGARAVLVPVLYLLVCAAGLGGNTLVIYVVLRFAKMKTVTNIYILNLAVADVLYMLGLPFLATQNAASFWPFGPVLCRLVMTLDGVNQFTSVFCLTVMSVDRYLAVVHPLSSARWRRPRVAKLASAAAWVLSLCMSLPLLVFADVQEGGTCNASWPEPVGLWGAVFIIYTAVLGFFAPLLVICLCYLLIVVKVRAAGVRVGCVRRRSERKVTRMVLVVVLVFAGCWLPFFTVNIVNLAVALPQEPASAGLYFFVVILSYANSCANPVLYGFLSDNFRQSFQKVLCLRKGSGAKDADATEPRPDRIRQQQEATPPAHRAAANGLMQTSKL
Chain of Somatostatin receptor type 1 (P30872 whole entry): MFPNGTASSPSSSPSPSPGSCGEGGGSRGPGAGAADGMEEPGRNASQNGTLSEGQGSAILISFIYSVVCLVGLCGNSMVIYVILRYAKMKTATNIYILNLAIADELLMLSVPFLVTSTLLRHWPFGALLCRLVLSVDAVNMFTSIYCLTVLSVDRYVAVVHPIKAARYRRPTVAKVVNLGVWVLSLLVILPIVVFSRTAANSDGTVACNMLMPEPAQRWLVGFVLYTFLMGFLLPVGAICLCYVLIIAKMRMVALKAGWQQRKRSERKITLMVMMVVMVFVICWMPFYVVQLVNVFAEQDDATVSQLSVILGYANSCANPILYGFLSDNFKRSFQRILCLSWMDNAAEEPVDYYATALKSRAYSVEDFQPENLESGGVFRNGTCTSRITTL
T1 sequence (P31391 whole entry): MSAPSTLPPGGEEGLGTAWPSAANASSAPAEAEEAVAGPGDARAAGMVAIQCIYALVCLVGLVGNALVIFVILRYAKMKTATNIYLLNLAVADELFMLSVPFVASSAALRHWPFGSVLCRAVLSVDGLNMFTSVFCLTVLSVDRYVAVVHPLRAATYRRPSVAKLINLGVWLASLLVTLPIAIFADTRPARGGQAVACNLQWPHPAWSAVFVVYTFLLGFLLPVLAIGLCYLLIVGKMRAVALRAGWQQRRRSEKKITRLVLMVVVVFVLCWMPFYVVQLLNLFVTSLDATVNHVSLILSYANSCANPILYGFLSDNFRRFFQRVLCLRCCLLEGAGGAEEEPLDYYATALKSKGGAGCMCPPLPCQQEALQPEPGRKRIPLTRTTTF
T2 sequence (P30874 whole entry): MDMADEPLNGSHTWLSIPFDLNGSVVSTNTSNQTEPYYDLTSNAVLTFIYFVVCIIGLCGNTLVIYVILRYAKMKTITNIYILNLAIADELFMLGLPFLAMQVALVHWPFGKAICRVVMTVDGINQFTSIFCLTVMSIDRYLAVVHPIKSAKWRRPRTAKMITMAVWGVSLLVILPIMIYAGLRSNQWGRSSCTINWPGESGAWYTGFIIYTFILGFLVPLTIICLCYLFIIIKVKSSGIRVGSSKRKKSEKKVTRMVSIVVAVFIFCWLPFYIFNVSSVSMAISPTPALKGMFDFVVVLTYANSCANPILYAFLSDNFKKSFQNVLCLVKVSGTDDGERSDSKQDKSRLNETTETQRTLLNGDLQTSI
T4 sequence (P32745 whole entry): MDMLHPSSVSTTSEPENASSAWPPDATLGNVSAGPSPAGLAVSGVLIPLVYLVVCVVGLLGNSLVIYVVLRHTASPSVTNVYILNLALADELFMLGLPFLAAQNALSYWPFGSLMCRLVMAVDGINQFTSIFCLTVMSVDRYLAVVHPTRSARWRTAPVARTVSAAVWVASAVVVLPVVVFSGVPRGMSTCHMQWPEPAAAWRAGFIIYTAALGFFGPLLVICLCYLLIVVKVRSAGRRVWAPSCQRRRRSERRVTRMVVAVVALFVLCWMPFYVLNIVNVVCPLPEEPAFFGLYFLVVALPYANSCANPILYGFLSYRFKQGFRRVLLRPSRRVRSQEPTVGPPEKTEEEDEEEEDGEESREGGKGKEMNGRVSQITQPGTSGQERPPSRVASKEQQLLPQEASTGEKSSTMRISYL

SMILES: NCCCc1nc(-c2cccc([N+](=O)[O-])c2)cn2cc(-c3ccccc3)nc12
- Ki [1]: > 10 µM
- Ki [2]: 7.9 µM
- Ki [3]: 0.43 µM
- Ki [4]: 2.5 µM
- Ki [5]: 3.4 µM

SMILES: CC(C)(C(=O)NCCc1c[nH]c2ccccc12)c1cn2cc(-c3csc4ccccc34)nc(CCCN)c2n1
- Ki [1]: > 10 µM
- Ki [2]: 3.2 µM
- Ki [3]: 2.3 µM
- Ki [4]: 10 µM
- Ki [5]: 4 µM

SMILES: CCCCNC(=O)C(C)(C)c1cn2cc(-c3csc4ccccc34)nc(CCCN)c2n1
- Ki [1]: > 10 µM
- Ki [2]: > 10 µM
- Ki [3]: 0.54 µM
- Ki [4]: 8.9 µM
- Ki [5]: > 10 µM

SMILES: NCCCc1nc(-c2csc3ccccc23)cn2cc(-c3ccccc3)nc12
- Ki [1]: 7.2 µM
- Ki [2]: 2.1 µM
- Ki [3]: 0.6 µM
- Ki [4]: 1.7 µM
- Ki [5]: 2.9 µM

SMILES: CC(C)(C(=O)NCCN)c1cn2c(n1)C(Cc1c[nH]c3ccccc13)N=C(Cc1ccccc1)C2 (stereo unspecified)
- Ki [6]: > 10 µM
- Ki [7]: > 10 µM
- Ki [8]: > 10 µM
- Ki [5]: > 10 µM
- Ki [9]: > 1 µM

SMILES: CC(C)(C(=O)NCCc1c[nH]c2ccccc12)c1cn2cc(Cc3ccccc3)nc(CCCN)c2n1
- Ki [1]: 7.2 µM
- Ki [2]: 8.6 µM
- Ki [3]: 1.2 µM
- Ki [4]: 1.2 µM
- Ki [5]: 4.6 µM

SMILES: CC(C)(C(=O)NC1CCCCC1)c1cn2cc(-c3csc4ccccc34)nc(CCCN)c2n1
- Ki [1]: > 10 µM
- Ki [2]: 9.5 µM
- EC50 [10]: 1.6 µM
- Ki [3]: 0.36 µM
- Ki [4]: 3.7 µM
- Ki [5]: 9.7 µM

SMILES: NCCCc1nc(-c2ccccc2)cn2cc(-c3ccccc3)nc12
- Ki [1]: > 5 µM
- Ki [2]: > 5 µM
- Ki [3]: > 5 µM
- Ki [4]: > 5 µM
- Ki [5]: > 5 µM

SMILES: NCCCc1nc(-c2c[nH]c3ccccc23)cn2cc(-c3ccccc3)nc12
- Ki [1]: > 10 µM
- Ki [2]: 6 µM
- Ki [3]: 0.79 µM
- Ki [4]: 3.1 µM
- Ki [5]: 3.3 µM

SMILES: c1ccc(Cc2nc(-c3ccccc3)cn3cc(-c4ccccc4)nc23)cc1
- Ki [6]: > 5 µM
- Ki [7]: > 5 µM
- Ki [8]: > 5 µM
- Ki [5]: > 5 µM
- Ki [9]: > 5 µM
